Laboratory results reported in ChEMBL document CHEMBL3526002, “Tissue distribution and identification of radioactivity components at elimination phase after oral administration of [¹⁴C]CS-1036, an α-amylase inhibitor, to rats” (Drug Metab Dispos, 2013).

Assays:
Cerebellum [1] = experiment: Drug uptake in albino F344/DuCrlCrlj rat cerebellum assessed as ng equivalent of CS-1036 at 5 mg/kg, po after 4 hrs by liquid scintillation counting; assay type: ADME, organism-based; parameters: dose 5 mg/kg, dosed compound name [14C]CS-1036, route oral; conditions: in vivo
[2] = Drug uptake in albino F344/DuCrlCrlj rat thyroid gland at 5 mg/kg, po after 168 hrs by liquid scintillation counting; assay type: ADME, organism-based; parameters: dose 5 mg/kg, dosed compound name [14C]CS-1036, route oral; conditions: in vivo
Liver = experiment: Drug uptake in albino F344/DuCrlCrlj rat liver at 5 mg/kg, po after 4 hrs by liquid scintillation counting; assay type: ADME, organism-based; parameters: dose 5 mg/kg, dosed compound name [14C]CS-1036, route oral; conditions: in vivo
Stomach [3] = experiment: Drug uptake in albino F344/DuCrlCrlj rat stomach at 5 mg/kg, po after 24 hrs by liquid scintillation counting; assay type: ADME, organism-based; parameters: dose 5 mg/kg, dosed compound name [14C]CS-1036, route oral; conditions: in vivo
Lung [4] = experiment: Drug uptake in albino F344/DuCrlCrlj rat lung assessed as ng equivalent of CS-1036 at 5 mg/kg, po after 168 hrs by liquid scintillation counting; assay type: ADME, organism-based; parameters: dose 5 mg/kg, dosed compound name [14C]CS-1036, route oral; conditions: in vivo
Cerebrum [5] = experiment: Drug uptake in albino F344/DuCrlCrlj rat cerebrum at 5 mg/kg, po after 1 hr by liquid scintillation counting; assay type: ADME, organism-based; parameters: dose 5 mg/kg, dosed compound name [14C]CS-1036, route oral; conditions: in vivo
How it was run: (§1)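 Single oral [14C]CS-1036 at 5 mg/kg was given to male rats (159–167 g; n = 3). Cerebrum was collected after aortic bleeding at 1, 4, 8, 24, 72, 168 or 336 h, weighed, and homogenized in 2 volumes of saline. A 0.5 ml aliquot was solubilized in Soluene-350 and counted by LSC with external-standard correction. Results are in ng equivalent/g tissue from specific activity and sample weight.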

Thymus [6] = experiment: Drug uptake in albino F344/DuCrlCrlj rat thymus at 5 mg/kg, po after 168 hrs by liquid scintillation counting; assay type: ADME, organism-based; parameters: dose 5 mg/kg, dosed compound name [14C]CS-1036, route oral; conditions: in vivo
Small intestine [7] = experiment: Drug uptake in albino F344/DuCrlCrlj rat small intestine at 5 mg/kg, po after 1 hr by liquid scintillation counting; assay type: ADME, organism-based; parameters: dose 5 mg/kg, dosed compound name [14C]CS-1036, route oral; conditions: in vivo
Plasma [8] = experiment: Drug uptake in albino F344/DuCrlCrlj rat plasma assessed as ng equivalent of CS-1036 at 5 mg/kg, po after 72 hrs by liquid scintillation counting; assay type: ADME, organism-based; parameters: dose 5 mg/kg, dosed compound name [14C]CS-1036, route oral; conditions: in vivo
Cerebrum [9] = experiment: Drug uptake in albino F344/DuCrlCrlj rat cerebrum assessed as ng equivalent of CS-1036 at 5 mg/kg, po after 4 hrs by liquid scintillation counting; assay type: ADME, organism-based; parameters: dose 5 mg/kg, dosed compound name [14C]CS-1036, route oral; conditions: in vivo; how it was run: as §1
[10] = Drug uptake in albino F344/DuCrlCrlj rat mandibular gland at 5 mg/kg, po after 24 hrs by liquid scintillation counting; assay type: ADME, organism-based; parameters: dose 5 mg/kg, dosed compound name [14C]CS-1036, route oral; conditions: in vivo
Spleen [11] = experiment: Drug uptake in albino F344/DuCrlCrlj rat spleen assessed as ng equivalent of CS-1036 at 5 mg/kg, po after 8 hrs by liquid scintillation counting; assay type: ADME, organism-based; parameters: dose 5 mg/kg, dosed compound name [14C]CS-1036, route oral; conditions: in vivo
Thymus [12] = experiment: Drug uptake in albino F344/DuCrlCrlj rat thymus assessed as ng equivalent of CS-1036 at 5 mg/kg, po after 1 hr by liquid scintillation counting; assay type: ADME, organism-based; parameters: dose 5 mg/kg, dosed compound name [14C]CS-1036, route oral; conditions: in vivo
Plasma [13] = experiment: Drug metabolism in albino F344/DuCrlCrlj rat plasma protein assessed as unbound parent compound and metabolite M1 level at 10 mg/kg, po administered for 5 days by liquid scintillation counting; assay type: ADME, organism-based; parameters: dose 10 mg/kg, dosed compound name [14C]CS-1036, route oral; conditions: in vivo, 120 h
How it was run: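 Male F344/DuCrlCrlj rats (n = 3) received oral [14C]CS-1036 at 10 mg/kg/day for 5 days at 24-h intervals, with food freely available. Plasma was taken from the abdominal aorta 24 h after the fifth dose and pooled. It was precipitated with acetonitrile, and the pellets were washed with 0.4 M TCA, 80% methanol and 30% ether/ethanol until washes were below twice background. Pellets were HCl-hydrolysed, and recovered radioactivity was counted by LSC.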

Lung [14] = experiment: Drug uptake in albino F344/DuCrlCrlj rat lung at 5 mg/kg, po after 168 hrs by liquid scintillation counting; assay type: ADME, organism-based; parameters: dose 5 mg/kg, dosed compound name [14C]CS-1036, route oral; conditions: in vivo
[15] = Drug uptake in albino F344/DuCrlCrlj rat testis at 5 mg/kg, po after 72 hrs by liquid scintillation counting; assay type: ADME, organism-based; parameters: dose 5 mg/kg, dosed compound name [14C]CS-1036, route oral; conditions: in vivo
Aorta [16] = experiment: Drug uptake in albino F344/DuCrlCrlj rat aorta at 5 mg/kg, po after 72 hrs by liquid scintillation counting; assay type: ADME, organism-based; parameters: dose 5 mg/kg, dosed compound name [14C]CS-1036, route oral; conditions: in vivo
[17] = Drug uptake in albino F344/DuCrlCrlj rat epididymis assessed as ng equivalent of CS-1036 at 5 mg/kg, po after 1 hr by liquid scintillation counting; assay type: ADME, organism-based; parameters: dose 5 mg/kg, dosed compound name [14C]CS-1036, route oral; conditions: in vivo
Heart = experiment: Drug uptake in albino F344/DuCrlCrlj rat heart assessed as ng equivalent of CS-1036 at 5 mg/kg, po after 168 hrs by liquid scintillation counting; assay type: ADME, organism-based; parameters: dose 5 mg/kg, dosed compound name [14C]CS-1036, route oral; conditions: in vivo
Thymus [18] = experiment: Drug uptake in albino F344/DuCrlCrlj rat thymus at 5 mg/kg, po after 72 hrs by liquid scintillation counting; assay type: ADME, organism-based; parameters: dose 5 mg/kg, dosed compound name [14C]CS-1036, route oral; conditions: in vivo
Small intestine [19] = experiment: Drug uptake in albino F344/DuCrlCrlj rat small intestine assessed as ng equivalent of CS-1036 at 5 mg/kg, po after 168 hrs by liquid scintillation counting; assay type: ADME, organism-based; parameters: dose 5 mg/kg, dosed compound name [14C]CS-1036, route oral; conditions: in vivo
Aorta [20] = experiment: Drug uptake in albino F344/DuCrlCrlj rat aorta at 5 mg/kg, po after 24 hrs by liquid scintillation counting; assay type: ADME, organism-based; parameters: dose 5 mg/kg, dosed compound name [14C]CS-1036, route oral; conditions: in vivo
Aorta [21] = experiment: Drug uptake in albino F344/DuCrlCrlj rat aorta assessed as ng equivalent of CS-1036 at 5 mg/kg, po after 8 hrs by liquid scintillation counting; assay type: ADME, organism-based; parameters: dose 5 mg/kg, dosed compound name [14C]CS-1036, route oral; conditions: in vivo
[22] = Drug uptake in albino F344/DuCrlCrlj rat skeletal muscle assessed as ng equivalent of CS-1036 at 5 mg/kg, po after 72 hrs by liquid scintillation counting; assay type: ADME, organism-based, Muscle tissue; parameters: dose 5 mg/kg, dosed compound name [14C]CS-1036, route oral; conditions: in vivo
Lung [23] = experiment: Drug uptake in albino F344/DuCrlCrlj rat lung at 5 mg/kg, po after 24 hrs by liquid scintillation counting; assay type: ADME, organism-based; parameters: dose 5 mg/kg, dosed compound name [14C]CS-1036, route oral; conditions: in vivo
[24] = Drug uptake in albino F344/DuCrlCrlj rat bone marrow assessed as ng equivalent of CS-1036 at 5 mg/kg, po after 1 hr by liquid scintillation counting; assay type: ADME, organism-based; parameters: dose 5 mg/kg, dosed compound name [14C]CS-1036, route oral; conditions: in vivo
Cerebrum [25] = experiment: Drug uptake in albino F344/DuCrlCrlj rat cerebrum at 5 mg/kg, po after 4 hrs by liquid scintillation counting; assay type: ADME, organism-based; parameters: dose 5 mg/kg, dosed compound name [14C]CS-1036, route oral; conditions: in vivo; how it was run: as §1
Zone of skin = experiment: Drug uptake in albino F344/DuCrlCrlj rat skin at 5 mg/kg, po after 72 hrs by liquid scintillation counting; assay type: ADME, organism-based; parameters: dose 5 mg/kg, dosed compound name [14C]CS-1036, route oral; conditions: in vivo
[26] = Drug uptake in albino F344/DuCrlCrlj rat testis assessed as ng equivalent of CS-1036 at 5 mg/kg, po after 168 hrs by liquid scintillation counting; assay type: ADME, organism-based; parameters: dose 5 mg/kg, dosed compound name [14C]CS-1036, route oral; conditions: in vivo
Kidney = experiment: Drug uptake in albino F344/DuCrlCrlj rat kidney assessed as ng equivalent of CS-1036 at 5 mg/kg, po after 8 hrs by liquid scintillation counting; assay type: ADME, organism-based; parameters: dose 5 mg/kg, dosed compound name [14C]CS-1036, route oral; conditions: in vivo
Spleen [27] = experiment: Drug uptake in albino F344/DuCrlCrlj rat spleen at 5 mg/kg, po after 336 hrs by liquid scintillation counting; assay type: ADME, organism-based; parameters: dose 5 mg/kg, dosed compound name [14C]CS-1036, route oral; conditions: in vivo
[28] = Drug uptake in albino F344/DuCrlCrlj rat skeletal muscle at 5 mg/kg, po after 4 hrs by liquid scintillation counting; assay type: ADME, organism-based, Muscle tissue; parameters: dose 5 mg/kg, dosed compound name [14C]CS-1036, route oral; conditions: in vivo
Stomach [29] = experiment: Drug uptake in albino F344/DuCrlCrlj rat stomach at 5 mg/kg, po after 168 hrs by liquid scintillation counting; assay type: ADME, organism-based; parameters: dose 5 mg/kg, dosed compound name [14C]CS-1036, route oral; conditions: in vivo
Cerebellum [30] = experiment: Drug uptake in albino F344/DuCrlCrlj rat cerebellum assessed as ng equivalent of CS-1036 at 5 mg/kg, po after 336 hrs by liquid scintillation counting; assay type: ADME, organism-based; parameters: dose 5 mg/kg, dosed compound name [14C]CS-1036, route oral; conditions: in vivo
[31] = Drug uptake in albino F344/DuCrlCrlj rat epididymis assessed as ng equivalent of CS-1036 at 5 mg/kg, po after 72 hrs by liquid scintillation counting; assay type: ADME, organism-based; parameters: dose 5 mg/kg, dosed compound name [14C]CS-1036, route oral; conditions: in vivo

SMILES: C[C@H]1O[C@@H](O[C@H]2[C@H](O)[C@@H](O)[C@@H](O[14C@H]3[14C@H](O)[14CH2]N[14C@@H]3[14CH2]O)O[C@@H]2CO)[C@H](O)[C@@H](O)[C@@H]1O
- Radiolabel recovery (Cerebellum [1]): 0.6 ngequiv/g
- Radiolabel recovery [2]: 33.7 ngequiv/g
- Radiolabel recovery (Liver): 276 ngequiv/g
- Radiolabel recovery (Stomach [3]): 118 ngequiv/g
- Radiolabel recovery (Lung [4]): 8.2 ngequiv/g
- Radiolabel recovery (Cerebrum [5]): 8.81 ngequiv/g
- Radiolabel recovery (Thymus [6]): 12 ngequiv/g
- Radiolabel recovery (Small intestine [7]): 52100 ngequiv/g
- Radiolabel recovery (Plasma [8]): 8 ngequiv/ml
- Radiolabel recovery (Cerebrum [9]): 1.4 ngequiv/g
- Radiolabel recovery [10]: 118 ngequiv/g
- Radiolabel recovery (Spleen [11]): 84.1 ngequiv/g
- Radiolabel recovery (Thymus [12]): 2.1 ngequiv/g
- Radiolabel recovery (Plasma [13]): 11.3%
- Radiolabel recovery (Lung [14]): 17.2 ngequiv/g
- Radiolabel recovery [15]: 24.9 ngequiv/g
- Radiolabel recovery (Aorta [16]): 35.8 ngequiv/g
- Radiolabel recovery [17]: 2.8 ngequiv/g
- Radiolabel recovery (Heart): 5.9 ngequiv/g
- Radiolabel recovery (Thymus [18]): 48.3 ngequiv/g
- Radiolabel recovery (Small intestine [19]): 5.5 ngequiv/g
- Radiolabel recovery (Aorta [20]): 35.2 ngequiv/g
- Radiolabel recovery (Aorta [21]): 42.1 ngequiv/g
- Radiolabel recovery [22]: 9.2 ngequiv/g
- Radiolabel recovery (Lung [23]): 72 ngequiv/g
- Radiolabel recovery [24]: 4.6 ngequiv/g
- Radiolabel recovery (Cerebrum [25]): 12.2 ngequiv/g
- Radiolabel recovery (Zone of skin): 91.5 ngequiv/g
- Radiolabel recovery [26]: 3.81 ngequiv/g
- Radiolabel recovery (Kidney): 1970 ngequiv/g
- Radiolabel recovery (Spleen [27]): 7.81 ngequiv/g
- Radiolabel recovery [28]: 41.4 ngequiv/g
- Radiolabel recovery (Stomach [29]): 23.9 ngequiv/g
- Radiolabel recovery (Cerebellum [30]): 3.05 ngequiv/g
- Radiolabel recovery [31]: 8.3 ngequiv/g
